# Source: ChEMBL document CHEMBL1255234, “daptomycin activity against Staphylococcus aureus following vancomycin exposure in an in vitro pharmacodynamic model with simulated endocardial vegetations” (Antimicrob Agents Chemother, 2008)
# Assays:
# Staphylococcus aureus [1] = assay: Cmax in methicillin-resistant Staphylococcus aureus 675 at 6 mg/kg administered daily for 4 days pretreated with 1 g vancomycin administered every 12 hrs for 4 days in in vitro pharmacokinetic-pharmacodynamic model with simulated endocardial vegetations; format: ADME, organism-based; parameters: dose 6 mg/kg; conditions: in vivo, 96 h
# Procedure, shortened: (§1)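 Duplicate samples taken from the model injection port over 0–192 h and stored at −70°C. Daptomycin assayed by Micrococcus luteus ATCC 9341 disk microbioassay (standards 2.5–150 mg/liter; detection limit 2.5 mg/liter). Vancomycin assayed by fluorescence polarization immunoassay (detection limit 2 mg/liter). Cmax and half-life derived by the trapezoidal method.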
# Staphylococcus aureus [2] = assay: Antimicrobial activity against methicillin-susceptible Staphylococcus aureus at 6 mg/kg administered daily for 4 days after 4 days of growth without antibiotic in in vitro pharmacokinetic-pharmacodynamic model with simulated endocardial vegetations
# Staphylococcus aureus [3] = assay: Antimicrobial activity against methicillin-susceptible Staphylococcus aureus 616 at 6 mg/kg administered daily for 8 days in in vitro pharmacokinetic-pharmacodynamic model with simulated endocardial vegetations; format: functional
# Procedure, shortened: (§2)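 S. aureus SEVs (≈10^9 CFU/g inoculum in human cryoprecipitate plus platelets) suspended in a 250-ml one-compartment model at 37°C. Fresh medium pumped to simulate drug half-lives; drug given as boluses over 8 days; duplicate models. Two SEVs removed per model at each time point (0–192 h), homogenized, plated on TSA 35°C 24 h. Log10 CFU/g reduction read from time-kill curves; detection limit 2.0 log10 CFU/g.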
# Staphylococcus aureus [4] = assay: Antimicrobial activity against methicillin-resistant Staphylococcus aureus WB1
# Staphylococcus aureus [5] = assay: Cmax in methicillin-resistant Staphylococcus aureus WB2 at 6 mg/kg administered daily for 4 days pretreated with 1 g vancomycin administered every 12 hrs for 4 days in in vitro pharmacokinetic-pharmacodynamic model with simulated endocardial vegetations; format: ADME, organism-based; parameters: dose 6 mg/kg; conditions: in vivo, 96 h; procedure, shortened: as §1
# Staphylococcus aureus [6] = assay: Half life in methicillin-resistant Staphylococcus aureus 36132 at 6 mg/kg administered daily for 4 days pretreated with 1 g vancomycin administered every 12 hrs for 4 days in in vitro pharmacokinetic-pharmacodynamic model with simulated endocardial vegetations; format: ADME, organism-based; parameters: dose 6 mg/kg; conditions: in vivo, 96 h; procedure, shortened: as §1
# Staphylococcus aureus [7] = assay: Half life in methicillin-resistant Staphylococcus aureus 675 at 6 mg/kg administered daily for 4 days pretreated with 1 g vancomycin administered every 12 hrs for 4 days in in vitro pharmacokinetic-pharmacodynamic model with simulated endocardial vegetations; format: ADME, organism-based; parameters: dose 6 mg/kg; conditions: in vivo, 96 h; procedure, shortened: as §1
# Staphylococcus aureus [8] = assay: Antimicrobial activity against methicillin-susceptible Staphylococcus aureus 616 at 6 mg/kg administered daily for 4 days pretreated with 1 g vancomycin administered every 12 hrs for 4 days in in vitro pharmacokinetic-pharmacodynamic model with simulated endocardial vegetations; format: functional; procedure, shortened: as §2
# Staphylococcus aureus [9] = assay: Half life in methicillin-susceptible Staphylococcus aureus 616 at 6 mg/kg administered daily for 4 days pretreated with 1 g vancomycin administered every 12 hrs for 4 days in in vitro pharmacokinetic-pharmacodynamic model with simulated endocardial vegetations; format: ADME, organism-based; parameters: dose 6 mg/kg; conditions: in vivo, 96 h; procedure, shortened: as §1
# Staphylococcus aureus [10] = assay: Antimicrobial activity against methicillin-susceptible Staphylococcus aureus 616 at 6 mg/kg administered daily for 8 days pretreated with 1 g vancomycin administered every 12 hrs for 4 days in in vitro pharmacokinetic-pharmacodynamic model with simulated endocardial vegetations; format: functional; procedure, shortened: as §2
# Staphylococcus aureus [11] = assay: Cmax in methicillin-susceptible Staphylococcus aureus 616 at 6 mg/kg administered daily for 4 days pretreated with 1 g vancomycin administered every 12 hrs for 4 days in in vitro pharmacokinetic-pharmacodynamic model with simulated endocardial vegetations; format: ADME, organism-based; parameters: dose 6 mg/kg; conditions: in vivo, 96 h; procedure, shortened: as §1
# Staphylococcus aureus [12] = assay: AUC(0-24 hrs)/MIC(broth) in methicillin-susceptible Staphylococcus aureus 616 at 1 g administered every 12 hrs for 4 days in in vitro pharmacokinetic-pharmacodynamic model with simulated endocardial vegetations; format: functional
# Procedure, shortened: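 S. aureus simulated endocardial vegetations (fibrin/platelet clots, ~10^9 CFU/g) suspended in a 250-ml one-compartment model at 37°C, medium pumped to mimic half-life; vancomycin bolus every 12 h (target Cmax 30, Cmin 10 mg/liter) for 4 days. Duplicate runs. Drug levels by fluorescence polarization immunoassay; AUC0-24 by trapezoidal method, divided by broth microdilution MIC (CLSI).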
# Staphylococcus aureus [13] = assay: Half life in methicillin-resistant Staphylococcus aureus WB2 at 6 mg/kg administered daily for 4 days pretreated with 1 g vancomycin administered every 12 hrs for 4 days in in vitro pharmacokinetic-pharmacodynamic model with simulated endocardial vegetations; format: ADME, organism-based; parameters: dose 6 mg/kg; conditions: in vivo, 96 h; procedure, shortened: as §1
# Staphylococcus aureus [14] = assay: Cmax in methicillin-resistant Staphylococcus aureus WB1 at 6 mg/kg administered daily for 4 days pretreated with 1 g vancomycin administered every 12 hrs for 4 days in in vitro pharmacokinetic-pharmacodynamic model with simulated endocardial vegetations; format: ADME, organism-based; parameters: dose 6 mg/kg; conditions: in vivo, 96 h; procedure, shortened: as §1
# Staphylococcus aureus [15] = assay: Half life in methicillin-resistant Staphylococcus aureus WB2 at 1 g administered every 12 hrs for 4 days in in vitro pharmacokinetic-pharmacodynamic model with simulated endocardial vegetations; format: ADME, organism-based; conditions: in vivo; procedure, shortened: as §1
# Staphylococcus aureus [16] = assay: Antimicrobial activity against methicillin-susceptible Staphylococcus aureus 616 at 6 mg/kg administered daily for 4 days in in vitro pharmacokinetic-pharmacodynamic model with simulated endocardial vegetations; format: functional
# Procedure, shortened: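 SEVs (clot of cryoprecipitate, platelets and organism) were suspended in a 250-ml, 37°C model with bolus dosing and pump clearance simulating half-lives. Daptomycin was given every 24 h (Cmax 98.6, Cmin 6.2 mg/liter) after 4 days of vancomycin 1 g q12h or no treatment. SEVs were sampled to 192 h, homogenized and plated (35°C, 24 h) for CFU/g; T99.9 was derived. Runs were done in duplicate.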
# Staphylococcus aureus [17] = assay: Cmax in methicillin-susceptible Staphylococcus aureus 616 at 10 mg/kg administered daily for 4 days pretreated with 1 g vancomycin administered every 12 hrs for 4 days in in vitro pharmacokinetic-pharmacodynamic model with simulated endocardial vegetations; format: ADME, organism-based; parameters: dose 10 mg/kg; conditions: in vivo, 96 h; procedure, shortened: as §1
# Staphylococcus aureus [18] = assay: Antimicrobial activity against methicillin-resistant Staphylococcus aureus WB2
# Staphylococcus aureus [19] = assay: Half life in methicillin-susceptible Staphylococcus aureus 616 at 10 mg/kg administered daily for 4 days pretreated with 1 g vancomycin administered every 12 hrs for 4 days in in vitro pharmacokinetic-pharmacodynamic model with simulated endocardial vegetations; format: ADME, organism-based; parameters: dose 10 mg/kg; conditions: in vivo, 96 h; procedure, shortened: as §1
# Staphylococcus aureus [20] = assay: microbe, parasite or virus in culture; conditions: 675
# Staphylococcus aureus [21] = assay: microbe, parasite or virus in culture; conditions: 36132
# Staphylococcus aureus [22] = assay: Half life in methicillin-resistant Staphylococcus aureus WB1 at 6 mg/kg administered daily for 4 days pretreated with 1 g vancomycin administered every 12 hrs for 4 days in in vitro pharmacokinetic-pharmacodynamic model with simulated endocardial vegetations; format: ADME, organism-based; parameters: dose 6 mg/kg; conditions: in vivo, 96 h; procedure, shortened: as §1
# Staphylococcus aureus [23] = assay: Cmax in methicillin-resistant Staphylococcus aureus 36132 at 6 mg/kg administered daily for 4 days pretreated with 1 g vancomycin administered every 12 hrs for 4 days in in vitro pharmacokinetic-pharmacodynamic model with simulated endocardial vegetations; format: ADME, organism-based; parameters: dose 6 mg/kg; conditions: in vivo, 96 h; procedure, shortened: as §1
# Staphylococcus aureus [24] = assay: Antimicrobial activity against methicillin-susceptible Staphylococcus aureus 616; format: functional
# Procedure, shortened: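 MIC by broth microdilution in SMHB or by Etest, following CLSI guidelines. MBC defined as 99.9% killing of the starting inoculum, from 5 μl of the MIC well and all other growth-inhibited wells plated onto agar.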
# Staphylococcus aureus [25] = assay: Half life in methicillin-susceptible Staphylococcus aureus 616 at 1 g administered every 12 hrs for 4 days in in vitro pharmacokinetic-pharmacodynamic model with simulated endocardial vegetations; format: ADME, organism-based; conditions: in vivo; procedure, shortened: as §1
# Staphylococcus aureus [26] = assay: Half life in methicillin-resistant Staphylococcus aureus 675 at 1 g administered every 12 hrs for 4 days in in vitro pharmacokinetic-pharmacodynamic model with simulated endocardial vegetations; format: ADME, organism-based; conditions: in vivo; procedure, shortened: as §1
# Staphylococcus aureus [27] = assay: Cmax in methicillin-resistant Staphylococcus aureus 675 at 1 g administered every 12 hrs for 4 days in in vitro pharmacokinetic-pharmacodynamic model with simulated endocardial vegetations; format: ADME, organism-based; parameters: dose 1 g; conditions: in vivo; procedure, shortened: as §1
# Staphylococcus aureus [28] = assay: Half life in methicillin-resistant Staphylococcus aureus 36132 at 1 g administered every 12 hrs for 4 days in in vitro pharmacokinetic-pharmacodynamic model with simulated endocardial vegetations; format: ADME, organism-based; conditions: in vivo; procedure, shortened: as §1
# Staphylococcus aureus [29] = assay: Cmax in methicillin-resistant Staphylococcus aureus WB1 at 1 g administered every 12 hrs for 4 days in in vitro pharmacokinetic-pharmacodynamic model with simulated endocardial vegetations; format: ADME, organism-based; parameters: dose 1 g; conditions: in vivo; procedure, shortened: as §1
# Staphylococcus aureus [30] = assay: Half life in methicillin-resistant Staphylococcus aureus WB1 at 1 g administered every 12 hrs for 4 days in in vitro pharmacokinetic-pharmacodynamic model with simulated endocardial vegetations; format: ADME, organism-based; conditions: in vivo; procedure, shortened: as §1
# Staphylococcus aureus [31] = assay: Cmax in methicillin-resistant Staphylococcus aureus WB2 at 1 g administered every 12 hrs for 4 days in in vitro pharmacokinetic-pharmacodynamic model with simulated endocardial vegetations; format: ADME, organism-based; parameters: dose 1 g; conditions: in vivo; procedure, shortened: as §1
# Staphylococcus aureus [32] = assay: Cmax in methicillin-resistant Staphylococcus aureus 36132 at 1 g administered every 12 hrs for 4 days in in vitro pharmacokinetic-pharmacodynamic model with simulated endocardial vegetations; format: ADME, organism-based; parameters: dose 1 g; conditions: in vivo; procedure, shortened: as §1
# Staphylococcus aureus [33] = assay: Cmax in methicillin-susceptible Staphylococcus aureus 616 at 1 g administered every 12 hrs for 4 days in in vitro pharmacokinetic-pharmacodynamic model with simulated endocardial vegetations; format: ADME, organism-based; parameters: dose 1 g; conditions: in vivo; procedure, shortened: as §1
compound,measurement,setting,value
CCCCCCCCCC(=O)N[C@@H](Cc1c[nH]c2ccccc12)C(=O)N[C@H](CC(N)=O)C(=O)N[C@@H](CC(=O)O)C(=O)N[C@@H]1C(=O)NCC(=O)N[C@@H](CCCN)C(=O)N[C@@H](CC(=O)O)C(=O)N[C@H](C)C(=O)N[C@@H](CC(=O)O)C(=O)NCC(=O)N[C@H](CO)C(=O)N[C@@H]([C@H](C)CC(=O)O)C(=O)N[C@@H](CC(=O)c2ccccc2N)C(=O)O[C@@H]1C,Cmax,Staphylococcus aureus [1],107.2 µg/mL
same,T99.9%,Staphylococcus aureus [2],34.9 h
same,T99.9%,Staphylococcus aureus [3],4.8 h
same,MIC,Staphylococcus aureus [4],0.25 µg/mL
same,Cmax,Staphylococcus aureus [5],106.1 µg/mL
same,t1/2,Staphylococcus aureus [6],8.8 h
same,t1/2,Staphylococcus aureus [7],8 h
same,T99.9%,Staphylococcus aureus [8],9.46 h
same,t1/2,Staphylococcus aureus [9],8.4 h
same,T99.9%,Staphylococcus aureus [10],6.6 h
same,Cmax,Staphylococcus aureus [11],106.8 µg/mL
same,RatioAUC/MIC,Staphylococcus aureus [12],536.4
same,t1/2,Staphylococcus aureus [13],7.6 h
same,Cmax,Staphylococcus aureus [14],98.3 µg/mL
same,t1/2,Staphylococcus aureus [15],5.3 h
same,T99.9%,Staphylococcus aureus [16],10.9 h
same,Cmax,Staphylococcus aureus [17],160.2 µg/mL
same,MIC,Staphylococcus aureus [18],0.25 µg/mL
same,t1/2,Staphylococcus aureus [19],9.3 h
same,MIC,Staphylococcus aureus [20],0.25 µg/mL
same,MIC,Staphylococcus aureus [21],0.25 µg/mL
same,t1/2,Staphylococcus aureus [22],7.9 h
same,Cmax,Staphylococcus aureus [23],109.3 µg/mL
same,MIC,Staphylococcus aureus [24],0.125 µg/mL
CN[C@H](CC(C)C)C(=O)N[C@H]1C(=O)N[C@@H](CC(N)=O)C(=O)N[C@H]2C(=O)N[C@H]3C(=O)N[C@H](C(=O)N[C@H](C(=O)O)c4cc(O)cc(O)c4-c4cc3ccc4O)[C@H](O)c3ccc(c(Cl)c3)Oc3cc2cc(c3O[C@@H]2O[C@H](CO)[C@@H](O)[C@H](O)[C@H]2O[C@H]2C[C@](C)(N)[C@H](O)[C@H](C)O2)Oc2ccc(cc2Cl)[C@H]1O [VANCOMYCIN],t1/2,Staphylococcus aureus [25],7.4 h
same,t1/2,Staphylococcus aureus [26],7.2 h
same,Cmax,Staphylococcus aureus [27],32.9 µg/mL
same,t1/2,Staphylococcus aureus [28],6.9 h
same,Cmax,Staphylococcus aureus [29],32.8 µg/mL
same,t1/2,Staphylococcus aureus [15],5.3 h
same,t1/2,Staphylococcus aureus [30],6.6 h
same,Cmax,Staphylococcus aureus [31],33.4 µg/mL
same,Cmax,Staphylococcus aureus [32],31.4 µg/mL
same,Cmax,Staphylococcus aureus [33],31.7 µg/mL
